Measurements published in ChEMBL document CHEMBL1687738, “Effect of Candida glabrata FKS1 and FKS2 mutations on echinocandin sensitivity and kinetics of 1,3-beta-D-glucan synthase: implication for the existing susceptibility breakpoint” (Antimicrob Agents Chemother, 2009).
≈ marks a conversion by molar mass, not a printed value. Starred links: 1 amine or outer side, 2 acyl side, 3 side chain; linkers in the order of their positions; H or OH if unused. Positions of bridges follow the written chain, without caps; N, C: chain ends. Non-standard residues stand in square brackets, D forms with d. Residues, ends and D or L forms follow the SMILES beside them. *: point of attachment. hTyr(3S-OH,4S-OH,3'-OSO3H) = N[C@H](C(=O)O)[C@H](O)[C@@H](O)c1ccc(O)c(OS(=O)(=O)O)c1; Orn(4R-OH,5R-OH) = O=C([C@H](C[C@@H](O)[C@@H](O)N[*:3])N[*:1])[*:2]; Pro(3S-OH,4S-Me) = C[C@H]1CN[C@H](C(=O)O)[C@H]1O; X1 = CCCCCOc1ccc(-c2cc(-c3ccc(C(=O)*)cc3)no2)cc1; Gln(3R-OH) = NC(=O)C[C@@H](O)[C@H](N)C(=O)O; Hyp = O=C(O)[C@@H]1C[C@@H](O)CN1

Tests used:
Nakaseomyces glabratus [1] = assay: Antifungal activity against Candida glabrata ATCC 90030 expressing wild type Fks1p and Fks2p by CLSI method; assay type: functional
Procedure, shortened: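 Broth microdilution MIC per CLSI M27-A3 in RPMI 1640 medium, also run in RPMI 1640 with 50% serum. Wild-type control strain. Caspofungin and micafungin dissolved in sterile distilled water and anidulafungin in 100% DMSO; stock solutions stored at −86°C. Geometric means used to compare MICs.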

Nakaseomyces glabratus [2] = assay: Antifungal activity against Candida glabrata isolate 3168 expressing wild type Fks1p and Fks2p by CLSI method; assay type: functional
Procedure, shortened: (§1)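 Broth microdilution MIC per CLSI M27-A3 in RPMI 1640 medium without serum. Caspofungin and micafungin stocks in sterile water; anidulafungin stock in 100% DMSO; stocks kept at −86°C.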

Nakaseomyces glabratus [3] = assay: Antifungal activity against Candida glabrata isolate 21900 expressing Fks1p D632G mutant and wild type Fks2p by CLSI method; assay type: functional
Nakaseomyces glabratus [4] = assay: Antifungal activity against Candida glabrata isolate 42971 expressing Fks1p D632Y mutant and Fks2p R1377STOP mutant by CLSI method; assay type: functional; procedure, shortened: as §1
Nakaseomyces glabratus [5] = assay: Antifungal activity against Candida glabrata isolate 31498 expressing wild type Fks1p and Fks2p F659 deletion mutant by CLSI method; assay type: functional; procedure, shortened: as §1
Nakaseomyces glabratus [6] = assay: Antifungal activity against Candida glabrata isolate 3830 expressing wild type Fks1p and Fks2p S663P mutant by CLSI method; assay type: functional; procedure, shortened: as §1
Nakaseomyces glabratus [7] = assay: Antifungal activity against Candida glabrata isolate 5416 expressing wild type Fks1p and Fks2p W1375L mutant by CLSI method; assay type: functional; procedure, shortened: as §1
Nakaseomyces glabratus [8] = assay: Antifungal activity against Candida glabrata ATCC 90030 expressing wild type Fks1p and Fks2p by CLSI method in presence of 50% human serum; assay type: functional
Procedure, shortened: (§2)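 Broth microdilution MIC per CLSI M27-A3 in RPMI 1640 supplemented with 50% serum. Caspofungin and micafungin stocks in sterile water; anidulafungin stock in 100% DMSO; stocks kept at −86°C.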

Nakaseomyces glabratus [9] = assay: Antifungal activity against Candida glabrata isolate 218 expressing wild type Fks1p and Fks2p by CLSI method in presence of 50% human serum; assay type: functional; procedure, shortened: as §2
Nakaseomyces glabratus [10] = assay: Antifungal activity against Candida glabrata isolate 3168 expressing wild type Fks1p and Fks2p by CLSI method in presence of 50% human serum; assay type: functional; procedure, shortened: as §2
Nakaseomyces glabratus [11] = assay: Antifungal activity against Candida glabrata isolate 42997 expressing Fks1p F625S mutant and wild type Fks2p by CLSI method in presence of 50% human serum; assay type: functional; procedure, shortened: as §2
Nakaseomyces glabratus [12] = assay: Antifungal activity against Candida glabrata isolate 5847 expressing Fks1p S629P mutant and wild type Fks2p by CLSI method in presence of 50% human serum; assay type: functional; procedure, shortened: as §2
Nakaseomyces glabratus [13] = assay: Antifungal activity against Candida glabrata isolate 21900 expressing Fks1p D632G mutant and wild type Fks2p by CLSI method in presence of 50% human serum; assay type: functional; procedure, shortened: as §2
Nakaseomyces glabratus [14] = assay: Antifungal activity against Candida glabrata isolate 3169 expressing Fks1p D632E mutant and wild type Fks2p by CLSI method in presence of 50% human serum; assay type: functional; procedure, shortened: as §2
Nakaseomyces glabratus [15] = assay: Antifungal activity against Candida glabrata isolate 31498 expressing wild type Fks1p and Fks2p F659 deletion mutant by CLSI method in presence of 50% human serum; assay type: functional; procedure, shortened: as §2
Nakaseomyces glabratus [16] = assay: Antifungal activity against Candida glabrata isolate 234 expressing wild type Fks1p and Fks2p F659V mutant by CLSI method in presence of 50% human serum; assay type: functional; procedure, shortened: as §2
Nakaseomyces glabratus [17] = assay: Antifungal activity against Candida glabrata isolate 41026 expressing wild type Fks1p and Fks2p F659S mutant by CLSI method in presence of 50% human serum; assay type: functional; procedure, shortened: as §2
Nakaseomyces glabratus [18] = assay: Antifungal activity against Candida glabrata isolate 3830 expressing wild type Fks1p and Fks2p S663P mutant by CLSI method in presence of 50% human serum; assay type: functional; procedure, shortened: as §2
Nakaseomyces glabratus [19] = assay: Antifungal activity against Candida glabrata isolate 41400 expressing wild type Fks1p and Fks2p D666G mutant by CLSI method in presence of 50% human serum; assay type: functional; procedure, shortened: as §2
Nakaseomyces glabratus [20] = assay: Antifungal activity against Candida glabrata isolate 42031 expressing wild type Fks1p and Fks2p D666E mutant by CLSI method in presence of 50% human serum; assay type: functional; procedure, shortened: as §2
Nakaseomyces glabratus [21] = assay: Antifungal activity against Candida glabrata isolate 51916 expressing wild type Fks1p and Fks2p P667T mutant by CLSI method in presence of 50% human serum; assay type: functional; procedure, shortened: as §2
Nakaseomyces glabratus [22] = assay: Antifungal activity against Candida glabrata isolate 5416 expressing wild type Fks1p and Fks2p W1375L mutant by CLSI method in presence of 50% human serum; assay type: functional; procedure, shortened: as §2
[23] = Inhibition of Candida glabrata isolate 218 wild type 1,3-beta-D-glucan synthase; design: species or system Nakaseomyces glabratus
Procedure, shortened: (§3)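 Cells grown in YPD broth at 35°C with vigorous shaking to early stationary phase. Membrane protein extracted and glucan synthase partially purified by product entrapment. Filtration polymerization assay measured [3H]glucose incorporation into product, started by adding enzyme. Echinocandin serial dilutions spanned 0.01–10,000 ng/ml, with 1% DMSO controls for anidulafungin. IC50 from variable-slope sigmoidal fit.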

[24] = biological target: 1,3-beta-glucan synthase component FKS1 (Candida glabrata, UniProt E2GKZ4, S629P); assay: Inhibition of Candida glabrata isolate 5847 1,3-beta-D-glucan synthase Fks1p S629P mutant/wild type Fks2p; design: species or system Nakaseomyces glabratus; procedure, shortened: as §3
[25] = biological target: 1,3-beta-glucan synthase component FKS1 (Candida glabrata, UniProt E2GKZ4, D632G); assay: Inhibition of Candida glabrata isolate 21900 1,3-beta-D-glucan synthase Fks1p D632G mutant/wild type Fks2p; design: species or system Nakaseomyces glabratus; procedure, shortened: as §3
[26] = Inhibition of Candida glabrata isolate 42971 1,3-beta-D-glucan synthase Fks1p D632Y mutant/Fks2p R1377STOP mutant; design: species or system Nakaseomyces glabratus; procedure, shortened: as §3
[27] = Inhibition of Candida glabrata isolate 31498 1,3-beta-D-glucan synthase wild type Fks1p/Fks2p F659 deletion mutant; design: species or system Nakaseomyces glabratus; procedure, shortened: as §3
1,3-beta-glucan synthase [28] = biological target: 1,3-beta-glucan synthase (Candida glabrata, UniProt F5BCZ9, F659S); assay: Inhibition of Candida glabrata isolate 41026 1,3-beta-D-glucan synthase wild type Fks1p/Fks2p F659S mutant; design: species or system Nakaseomyces glabratus; procedure, shortened: as §3
1,3-beta-glucan synthase [29] = biological target: 1,3-beta-glucan synthase (Candida glabrata, UniProt F5BCZ9, S663P); assay: Inhibition of Candida glabrata isolate 3830 1,3-beta-D-glucan synthase wild type Fks1p/Fks2p S663P mutant; design: species or system Nakaseomyces glabratus; procedure, shortened: as §3
1,3-beta-glucan synthase [30] = biological target: 1,3-beta-glucan synthase (Candida glabrata, UniProt F5BCZ9, D666G); assay: Inhibition of Candida glabrata isolate 41400 1,3-beta-D-glucan synthase wild type Fks1p/Fks2p D666G mutant; design: species or system Nakaseomyces glabratus; procedure, shortened: as §3
Sequence of 1,3-beta-glucan synthase (Candida glabrata, UniProt F5BCZ9, D666G) (F5BCZ9 entry or part of it D666G): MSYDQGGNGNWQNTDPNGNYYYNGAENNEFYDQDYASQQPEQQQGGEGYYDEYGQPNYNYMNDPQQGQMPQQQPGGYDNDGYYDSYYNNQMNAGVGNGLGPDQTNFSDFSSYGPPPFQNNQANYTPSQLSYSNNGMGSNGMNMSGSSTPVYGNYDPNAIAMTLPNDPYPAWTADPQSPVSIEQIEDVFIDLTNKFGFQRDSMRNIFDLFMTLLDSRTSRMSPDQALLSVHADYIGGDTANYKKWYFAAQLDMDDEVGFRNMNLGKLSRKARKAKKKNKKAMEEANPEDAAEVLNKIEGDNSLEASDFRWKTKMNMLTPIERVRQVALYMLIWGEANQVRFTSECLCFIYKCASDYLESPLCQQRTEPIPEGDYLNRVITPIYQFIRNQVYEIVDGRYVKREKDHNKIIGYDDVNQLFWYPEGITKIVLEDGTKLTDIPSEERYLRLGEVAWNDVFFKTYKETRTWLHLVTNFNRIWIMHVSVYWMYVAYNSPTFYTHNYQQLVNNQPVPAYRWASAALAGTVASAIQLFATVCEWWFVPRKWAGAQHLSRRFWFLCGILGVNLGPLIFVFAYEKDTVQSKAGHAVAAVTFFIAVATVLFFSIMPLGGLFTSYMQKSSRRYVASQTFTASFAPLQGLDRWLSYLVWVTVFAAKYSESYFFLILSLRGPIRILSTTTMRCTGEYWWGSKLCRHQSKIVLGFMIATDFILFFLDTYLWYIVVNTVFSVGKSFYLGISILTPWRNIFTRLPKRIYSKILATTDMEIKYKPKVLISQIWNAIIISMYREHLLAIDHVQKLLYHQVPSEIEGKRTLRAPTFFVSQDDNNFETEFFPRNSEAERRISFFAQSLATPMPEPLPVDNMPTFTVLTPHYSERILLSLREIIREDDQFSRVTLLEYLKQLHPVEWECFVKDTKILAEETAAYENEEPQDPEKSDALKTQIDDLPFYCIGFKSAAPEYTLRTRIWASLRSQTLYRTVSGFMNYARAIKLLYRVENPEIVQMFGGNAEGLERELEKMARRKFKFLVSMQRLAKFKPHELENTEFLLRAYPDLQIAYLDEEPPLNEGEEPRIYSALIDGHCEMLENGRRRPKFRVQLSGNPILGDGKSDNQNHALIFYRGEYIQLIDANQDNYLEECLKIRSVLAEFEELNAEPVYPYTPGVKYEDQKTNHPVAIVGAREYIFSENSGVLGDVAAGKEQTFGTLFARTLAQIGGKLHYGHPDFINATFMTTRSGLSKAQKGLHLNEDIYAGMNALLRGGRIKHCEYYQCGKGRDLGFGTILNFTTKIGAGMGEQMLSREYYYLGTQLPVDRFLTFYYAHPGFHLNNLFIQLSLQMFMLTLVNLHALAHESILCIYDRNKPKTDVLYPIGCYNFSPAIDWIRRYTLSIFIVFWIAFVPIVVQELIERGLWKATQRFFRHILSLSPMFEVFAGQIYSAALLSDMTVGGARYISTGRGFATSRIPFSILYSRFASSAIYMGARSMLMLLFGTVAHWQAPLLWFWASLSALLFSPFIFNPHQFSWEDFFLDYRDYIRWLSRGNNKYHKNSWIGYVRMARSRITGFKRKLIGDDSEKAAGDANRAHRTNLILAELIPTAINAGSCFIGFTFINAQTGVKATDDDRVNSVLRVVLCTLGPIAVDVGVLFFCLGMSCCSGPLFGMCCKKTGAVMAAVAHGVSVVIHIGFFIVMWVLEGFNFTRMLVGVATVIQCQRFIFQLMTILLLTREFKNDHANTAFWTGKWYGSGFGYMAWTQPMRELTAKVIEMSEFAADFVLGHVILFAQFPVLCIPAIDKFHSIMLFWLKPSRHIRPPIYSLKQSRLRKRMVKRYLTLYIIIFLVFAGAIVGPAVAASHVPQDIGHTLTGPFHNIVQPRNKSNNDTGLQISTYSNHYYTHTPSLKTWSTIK

1,3-beta-glucan synthase [31] = biological target: 1,3-beta-glucan synthase (Candida glabrata, UniProt F5BCZ9, D666E); assay: Inhibition of Candida glabrata isolate 42031 1,3-beta-D-glucan synthase wild type Fks1p/Fks2p D666E mutant; design: species or system Nakaseomyces glabratus; procedure, shortened: as §3
1,3-beta-glucan synthase [32] = biological target: 1,3-beta-glucan synthase (Candida glabrata, UniProt F5BCZ9, P667T); assay: Inhibition of Candida glabrata isolate 51916 1,3-beta-D-glucan synthase wild type Fks1p/Fks2p P667T mutant; design: species or system Nakaseomyces glabratus; procedure, shortened: as §3
Sequence of 1,3-beta-glucan synthase (Candida glabrata, UniProt F5BCZ9, P667T) (F5BCZ9 entry or part of it P667T): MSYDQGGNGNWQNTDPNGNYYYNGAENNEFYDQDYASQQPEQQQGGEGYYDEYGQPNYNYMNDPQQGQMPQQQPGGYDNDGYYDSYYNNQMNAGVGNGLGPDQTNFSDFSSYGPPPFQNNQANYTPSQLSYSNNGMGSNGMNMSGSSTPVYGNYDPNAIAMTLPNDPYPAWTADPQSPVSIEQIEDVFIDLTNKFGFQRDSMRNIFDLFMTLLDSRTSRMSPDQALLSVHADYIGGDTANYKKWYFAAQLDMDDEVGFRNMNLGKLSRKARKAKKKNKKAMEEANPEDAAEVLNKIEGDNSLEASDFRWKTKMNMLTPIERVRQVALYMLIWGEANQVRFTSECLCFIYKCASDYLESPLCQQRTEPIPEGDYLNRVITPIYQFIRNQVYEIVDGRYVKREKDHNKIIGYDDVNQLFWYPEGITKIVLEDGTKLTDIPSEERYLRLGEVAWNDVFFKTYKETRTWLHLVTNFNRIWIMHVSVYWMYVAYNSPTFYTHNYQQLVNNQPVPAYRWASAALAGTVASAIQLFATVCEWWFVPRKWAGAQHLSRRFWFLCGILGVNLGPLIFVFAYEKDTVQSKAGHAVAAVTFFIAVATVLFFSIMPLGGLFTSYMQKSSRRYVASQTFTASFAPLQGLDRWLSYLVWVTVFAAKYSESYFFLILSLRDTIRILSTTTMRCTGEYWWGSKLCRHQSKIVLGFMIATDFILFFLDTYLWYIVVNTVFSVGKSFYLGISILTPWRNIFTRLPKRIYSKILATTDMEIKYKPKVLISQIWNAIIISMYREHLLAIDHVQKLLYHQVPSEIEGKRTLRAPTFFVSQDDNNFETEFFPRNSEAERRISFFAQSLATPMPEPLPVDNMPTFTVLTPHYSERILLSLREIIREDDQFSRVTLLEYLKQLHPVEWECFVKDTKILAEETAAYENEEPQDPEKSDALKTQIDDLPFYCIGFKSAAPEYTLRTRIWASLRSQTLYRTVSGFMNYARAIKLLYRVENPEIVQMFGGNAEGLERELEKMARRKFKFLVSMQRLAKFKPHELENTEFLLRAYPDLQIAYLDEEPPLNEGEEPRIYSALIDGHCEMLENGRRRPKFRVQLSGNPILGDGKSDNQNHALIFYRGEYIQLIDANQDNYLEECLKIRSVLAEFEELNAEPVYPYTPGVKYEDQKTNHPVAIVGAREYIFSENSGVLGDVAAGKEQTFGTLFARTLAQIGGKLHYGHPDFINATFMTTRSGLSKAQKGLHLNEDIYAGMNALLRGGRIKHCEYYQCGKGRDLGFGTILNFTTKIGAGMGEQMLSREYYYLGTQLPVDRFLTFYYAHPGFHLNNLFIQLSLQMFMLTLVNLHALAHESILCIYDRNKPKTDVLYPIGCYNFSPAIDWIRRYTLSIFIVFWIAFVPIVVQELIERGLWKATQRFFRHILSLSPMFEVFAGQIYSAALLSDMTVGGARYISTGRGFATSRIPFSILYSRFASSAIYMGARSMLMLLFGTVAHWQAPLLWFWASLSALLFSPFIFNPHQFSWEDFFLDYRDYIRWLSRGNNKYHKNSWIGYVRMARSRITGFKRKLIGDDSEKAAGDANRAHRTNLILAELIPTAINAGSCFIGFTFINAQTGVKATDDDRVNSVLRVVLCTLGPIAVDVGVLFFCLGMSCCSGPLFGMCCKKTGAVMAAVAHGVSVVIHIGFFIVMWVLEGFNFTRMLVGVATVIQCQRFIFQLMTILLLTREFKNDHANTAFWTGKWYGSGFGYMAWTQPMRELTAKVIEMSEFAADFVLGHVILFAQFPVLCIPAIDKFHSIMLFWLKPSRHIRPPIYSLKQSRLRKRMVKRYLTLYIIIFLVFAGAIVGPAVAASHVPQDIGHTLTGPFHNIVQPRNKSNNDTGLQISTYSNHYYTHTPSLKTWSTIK

Nakaseomyces glabratus [33] = assay: Ratio of IC50 for Candida glabrata wild type 1,3-beta-glucan synthase to IC50 for Candida glabrata 1,3-beta-glucan synthase mutant

SMILES	MIC (Nakaseomyces glabratus [1]) [µg/mL]	MIC (Nakaseomyces glabratus [2]) [µg/mL]	MIC (Nakaseomyces glabratus [3]) [µg/mL]	MIC (Nakaseomyces glabratus [4]) [µg/mL]	MIC (Nakaseomyces glabratus [5]) [µg/mL]	MIC (Nakaseomyces glabratus [6]) [µg/mL]	MIC (Nakaseomyces glabratus [7]) [µg/mL]	MIC (Nakaseomyces glabratus [8]) [µg/mL]	MIC (Nakaseomyces glabratus [9]) [µg/mL]	MIC (Nakaseomyces glabratus [10]) [µg/mL]	MIC (Nakaseomyces glabratus [11]) [µg/mL]	MIC (Nakaseomyces glabratus [12]) [µg/mL]	MIC (Nakaseomyces glabratus [13]) [µg/mL]	MIC (Nakaseomyces glabratus [14]) [µg/mL]	MIC (Nakaseomyces glabratus [15]) [µg/mL]	MIC (Nakaseomyces glabratus [16]) [µg/mL]	MIC (Nakaseomyces glabratus [17]) [µg/mL]	MIC (Nakaseomyces glabratus [18]) [µg/mL]	MIC (Nakaseomyces glabratus [19]) [µg/mL]	MIC (Nakaseomyces glabratus [20]) [µg/mL]	also measured
CC[C@H](C)C[C@H](C)CCCCCCCCC(=O)N[C@H]1C[C@@H](O)[C@@H](NCCN)NC(=O)[C@@H]2[C@@H](O)CCN2C(=O)[C@H]([C@H](O)CCN)NC(=O)[C@H]([C@H](O)[C@@H](O)c2ccc(O)cc2)NC(=O)[C@@H]2C[C@@H](O)CN2C(=O)[C@H]([C@@H](C)O)NC1=O [CASPOFUNGIN]	0.06 (≈ 0.0549 µM)	0.06 (≈ 0.0549 µM)	4 (≈ 3.66 µM)	8 (≈ 7.32 µM)	2 (≈ 1.83 µM)	16 (≈ 14.6 µM)	4 (≈ 3.66 µM)	0.12	0.25	0.12	8	8	16	8	8	8	16	16	8	8	MIC (Nakaseomyces glabratus [21]): 8 µg/mL; MIC (Nakaseomyces glabratus [22]): 8 µg/mL; IC50 [23]: 0.00311 µg/mL (≈ 0.00284 µM); IC50 [24]: 4560 nM; IC50 [25]: 692 nM; IC50 [26]: 5.2485 µg/mL (≈ 4.8 µM); IC50 [27]: 0.1172 µg/mL (≈ 0.107 µM); IC50 (1,3-beta-glucan synthase [28]): 973 nM; IC50 (1,3-beta-glucan synthase [29]): 4680 nM; IC50 (1,3-beta-glucan synthase [30]): 463 nM; IC50 (1,3-beta-glucan synthase [31]): 236 nM; IC50 (1,3-beta-glucan synthase [32]): 152 nM; Ratio IC50 (Nakaseomyces glabratus [33]): 267
CCCCCOc1ccc(-c2cc(-c3ccc(C(=O)N[C@H]4C[C@@H](O)[C@@H](O)NC(=O)[C@@H]5[C@@H](O)[C@@H](C)CN5C(=O)[C@H]([C@H](O)CC(N)=O)NC(=O)[C@H]([C@H](O)[C@@H](O)c5ccc(O)c(OS(=O)(=O)O)c5)NC(=O)[C@@H]5C[C@@H](O)CN5C(=O)[C@H]([C@@H](C)O)NC4=O)cc3)no2)cc1 [MICAFUNGIN] (X1-[Orn(4R-OH,5R-OH)]T[Hyp][hTyr(3S-OH,4S-OH,3'-OSO3H)][Gln(3R-OH)][Pro(3S-OH,4S-Me)]; lactam 1-C)	0.03 (≈ 0.0236 µM)	0.06 (≈ 0.0472 µM)	0.5 (≈ 0.394 µM)	1 (≈ 0.787 µM)	4 (≈ 3.15 µM)	1 (≈ 0.787 µM)	0.25 (≈ 0.197 µM)	0.25	1	0.5	4	8	8	8	8	8	16	8	4	4	MIC (Nakaseomyces glabratus [21]): 4 µg/mL; MIC (Nakaseomyces glabratus [22]): 2 µg/mL; IC50 [23]: 0.00056 µg/mL (≈ 0.000441 µM); IC50 [24]: 673 nM; IC50 [25]: 270 nM; IC50 [26]: 0.4134 µg/mL (≈ 0.325 µM); IC50 [27]: 0.1235 µg/mL (≈ 0.0972 µM); IC50 (1,3-beta-glucan synthase [28]): 840 nM; IC50 (1,3-beta-glucan synthase [29]): 2020 nM; IC50 (1,3-beta-glucan synthase [30]): 79.2 nM; IC50 (1,3-beta-glucan synthase [31]): 69.8 nM; IC50 (1,3-beta-glucan synthase [32]): 87.3 nM; Ratio IC50 (Nakaseomyces glabratus [33]): 60
